B1: Cytochrome P450 2D6 (Homo sapiens) (protein)
chain: MGLEALVPLAVIVAIFLLLVDLMHRRQRWAARYPPGPLPLPGLGNLLHVDFQNTPYCFDQLRRRFGDVFSLQLAWTPVVVLNGLAAVREALVTHGEDTADRPPVPITQILGFGPRSQGVFLARYGPAWREQRRFSVSTLRNLGLGKKSLEQWVTEEAACLCAAFANHSGRPFRPNGLLDKAVSNVIASLTCGRRFEYDDPRFLRLLDLAQEGLKEESGFLREVLNAVPVLLHIPALAGKVLRFQKAFLTQLDELLTEHRMTWDPAQPPRDLTEAFLAEMEKAKGNPESSFNDENLRIVVADLFSAGMVTTSTTLAWGLLLMILHPDVQRRVQQEIDDVIGQVRRPEMGDQAHMPYTTAVIHEVQRFGDIVPLGVTHMTSRDIEVQGFRIPKGTTLITNLSSVLKDEAVWEKPFRFHPEHFLDAQGHFVKPEAFLPFSAGRRACLGEPLARMELFLFFTSLLQHFSFSVPTGQPRPSHHGVFAFLVSPSPYELCAVPR

Key:
Liver microsomes = assay: Metabolic stability in human liver microsome assessed as ratio of half life between CYP2D6-deficient microsome and CYP2D6-deficient microsome with addition of exogenous CYP2D6; assay type: ADME
How it was run: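 Half-lives were measured in CYP2D6-deficient human liver microsomes with and without added exogenous CYP2D6. The value is the ratio of the half-life without CYP2D6 to the half-life with it.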

Cytochrome P450 2D6 [1] = target: T1, Cytochrome P450 2D6 (Homo sapiens, UniProt P10635); assay: Binding affinity to human CYP2D6 using bufuralol as substrate; assay type: ADME
Substance-P receptor = Substance-P receptor (Homo sapiens, UniProt P25103); assay: Displacement of [3H]SP from NK1 receptor in human IM9 cells
CYP2D6 = CYP2D6 (Homo sapiens, UniProt P10635); assay: (§1) Inhibition of human CYP2D6 at 5 uM; assay type: ADME
Mustela putorius furo [2] = assay: Antiemetic activity against cisplatin-induced emesis in sc dosed ferrets; assay type: functional, organism-based
How it was run: (§2)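 Ferrets were given the test compound sc 30 min before cisplatin (10 mg/kg, ip). Retching and vomiting/gagging episodes were counted against vehicle control. Groups were n = 4–5, data are mean ± SEM, and Student's t-test was used. Results are given as ED90 (mg/kg, sc) or as % inhibition at the stated dose.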

Gerbillinae [3] = assay: Inhibition of [Sar9, Met(O2)11]SP-induced foot tapping in sc dosed gerbil
[4] = target: Substance-P receptor (Cavia porcellus) (UniProt P30547); assay: Activity at NK1 receptor in po dosed guinea pig ureter assessed as capsaicin-induced plasma protein leakage; assay type: organism-based
How it was run: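 Guinea pigs were dosed orally. Capsaicin (30 µM) was given ip and caused plasma protein leakage in the ureter, taken as activation of peripheral NK1 receptors. Inhibition was measured across doses, and the ED50 was derived in mg/kg, po.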

Cytochrome P450 2D6 [5] = target: T1, Cytochrome P450 2D6; assay: as §1; assay type: ADME; conditions: 5 µM
Gerbillinae [6] = assay: Inhibition of [Sar9, Met(O2)11]SP-induced foot tapping in gerbil at 1 mg/kg, sc relative to CP-122721
Gerbillinae [7] = assay: Inhibition of [Sar9, Met(O2)11]SP-induced foot tapping in gerbil at 0.1 mg/kg, sc relative to CP-122721
Mustela putorius furo [8] = assay: Antiemetic activity against cisplatin-induced emesis in ferrets at 0.1 mg/kg, sc; assay type: functional; conditions: route subcutaneous; how it was run: as §2
Mustela putorius furo [9] = assay: Antiemetic activity against cisplatin-induced emesis in ferrets at 0.3 mg/kg, sc; assay type: functional; conditions: route subcutaneous; how it was run: as §2
[10] = Oral bioavailability in dog at 5 mg/kg; assay type: ADME, organism-based, Canis lupus familiaris; conditions: in vivo
How it was run: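 Dogs were dosed orally at 5 mg/kg as a water solution. Oral bioavailability was determined.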

Mustela putorius furo [11] = assay: Antiemetic activity against cisplatin-induced emesis in ferrets at 1 mg/kg, sc; assay type: functional; conditions: route subcutaneous; how it was run: as §2
[12] = substrate: COc1cc2c(cc1CN[C@H]1CCCN[C@H]1c1ccccc1)[C@](C)(C(F)(F)F)OCC2; assay: Activity of CYP2D6 for N-dealkylation in human liver microsomes; assay type: ADME, Microsome
[13] = substrate: COc1cc2c(cc1CN[C@H]1CCCN[C@H]1c1ccccc1)[C@](C)(C(F)(F)F)OCC2; assay: Activity of CYP2D6 for hydroxylation in human liver microsomes; assay type: ADME, Microsome
[14] = dose 1 mg/kg, route subcutaneous
[15] = Mustela putorius, sc, read-out: ED90
[16] = dose 0.1 mg/kg, route subcutaneous

Chain of Substance-P receptor (P25103 whole entry): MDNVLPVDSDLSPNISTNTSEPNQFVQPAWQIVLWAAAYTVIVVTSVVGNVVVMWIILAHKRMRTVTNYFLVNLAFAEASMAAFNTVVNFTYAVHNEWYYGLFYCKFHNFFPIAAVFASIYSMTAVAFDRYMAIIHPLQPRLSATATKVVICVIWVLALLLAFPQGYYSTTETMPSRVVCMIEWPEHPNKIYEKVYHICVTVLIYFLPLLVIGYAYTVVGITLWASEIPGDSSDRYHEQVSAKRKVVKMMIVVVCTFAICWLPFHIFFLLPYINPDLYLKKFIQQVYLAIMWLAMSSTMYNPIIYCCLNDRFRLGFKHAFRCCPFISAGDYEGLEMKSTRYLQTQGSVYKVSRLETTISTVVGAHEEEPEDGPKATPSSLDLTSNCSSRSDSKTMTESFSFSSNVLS
Chain of Substance-P receptor (Cavia porcellus) (P30547 whole entry): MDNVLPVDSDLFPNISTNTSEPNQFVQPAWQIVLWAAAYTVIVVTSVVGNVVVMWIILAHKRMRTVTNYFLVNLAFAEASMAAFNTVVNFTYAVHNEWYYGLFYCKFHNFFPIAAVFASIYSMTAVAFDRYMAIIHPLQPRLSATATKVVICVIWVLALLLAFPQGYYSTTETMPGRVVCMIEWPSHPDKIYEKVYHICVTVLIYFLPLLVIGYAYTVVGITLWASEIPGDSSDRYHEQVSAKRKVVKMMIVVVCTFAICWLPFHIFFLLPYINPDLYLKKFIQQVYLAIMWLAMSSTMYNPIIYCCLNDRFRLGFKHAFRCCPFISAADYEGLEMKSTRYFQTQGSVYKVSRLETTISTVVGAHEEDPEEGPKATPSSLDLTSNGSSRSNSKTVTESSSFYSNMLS

Molecule | Ratio (Liver microsomes) | Ki (Cytochrome P450 2D6 [1]) [nM] | IC50 (Substance-P receptor) [nM] | inhibition at 5 µM (CYP2D6) [%] | ED100 (Mustela putorius furo [2]) | ED50 (Gerbillinae [3]) [mg/kg] | inhibition (INH) (Cytochrome P450 2D6 [5]) [%] | other results
COc1ccc(C(C)C(F)(F)F)cc1CN[C@H]1CCCN[C@H]1c1ccccc1 (mixture of isomers) | 2.2 | 840 | 0.4 | 65.9 | >=1 mg kg-1 | 0.82 |  | ED90 (Mustela putorius furo [2]): 0.3 mg/kg
COc1cc2c(cc1CN[C@H]1CCCN[C@H]1c1ccccc1)[C@](C)(C(F)(F)F)OCC2 |  |  |  |  |  |  |  | ED50 [4]: 5 µg/kg
COc1cc2c(cc1CN[C@H]1CCCN[C@H]1c1ccccc1)C(C)(C(F)(F)F)OC2 (mixture of isomers; 15) | 2.1 | 660 | < 0.1 |  | 0.3 mg/kg |  | 73 | inhibition (INH) (Gerbillinae [6]; [14]): 77%; ED90 (Mustela putorius furo [2]; [15]): 0.05 mg/kg
COc1cc2c(cc1CN[C@H]1CCCN[C@H]1c1ccccc1)C(C)(C(F)(F)F)CCC2 (mixture of isomers; 22) |  |  | 0.34 |  |  |  | 90 | inhibition (INH) (Gerbillinae [6]; [14]): 87%; inhibition (INH) (Gerbillinae [7]; [16]): 26%
COc1ccc(C(F)C(F)(F)F)cc1CN[C@H]1CCCN[C@H]1c1ccccc1 (mixture of isomers) | 1.83 |  | 0.7 | 46.6 |  | 0.16 |  | inhibition in vivo at 0.1 mg/kg (Mustela putorius furo [8]): 97%; inhibition in vivo at 0.3 mg/kg (Mustela putorius furo [9]): 97%
COc1cc2c(cc1CN[C@H]1CCCN[C@H]1c1ccccc1)C(C(F)(F)F)OC2 (mixture of isomers) |  |  | < 0.1 | 66.4 |  |  |  | inhibition in vivo at 0.1 mg/kg (Mustela putorius furo [8]): 99%; % inhibition at 0.1 mg/kg (Gerbillinae [7]; Gerbillinae, sc): 84%
COc1ccc(C(C(F)(F)F)C(F)(F)F)cc1CN[C@H]1CCCN[C@H]1c1ccccc1 | 2 | 2100 | < 0.1 | 43.1 | 0.9 mg/kg | 0.33 |  | ED90 (Mustela putorius furo [2]; [15]): 0.48 mg/kg
COc1cc2c(cc1CN[C@H]1CCCN[C@H]1c1ccccc1)C(C)(C(F)(F)F)CCC2 (mixture of isomers; 20) |  |  | < 0.1 |  |  |  | 42 | inhibition (INH) (Gerbillinae [6]; [14]): 65%; inhibition (INH) (Gerbillinae [7]; [16]): 0%
COc1ccc(C(C)(OC)C(F)(F)F)cc1CN[C@H]1CCCN[C@H]1c1ccccc1 (mixture of isomers) |  |  |  | 62.6 |  | 0.11 |  | inhibition in vivo at 0.1 mg/kg (Mustela putorius furo [8]): 15%; inhibition in vivo at 1 mg/kg (Gerbillinae [6]; Gerbillinae, sc, dose 1 mg/kg, route subcutaneous): 55%; inhibition in vivo at 0.1 mg/kg (Gerbillinae [7]; Gerbillinae, sc, dose 0.1 mg/kg, route subcutaneous): 63%
COc1cc2c(cc1CN[C@H]1CCCN[C@H]1c1ccccc1)C(C(F)(F)F)CC2 (mixture of isomers; 11) | 10.6 | 520 | 0.4 | 75.9 |  |  |  | % inhibition at 1 mg/kg (Gerbillinae [6]; Gerbillinae, sc): 88%; % inhibition at 0.1 mg/kg (Gerbillinae [7]; Gerbillinae, sc): 79%
COc1cc2c(cc1CN[C@H]1CCCN[C@H]1c1ccccc1)[C@](C)(C(F)(F)F)OCC2.O |  |  |  |  |  |  |  | bioavailability [10]: 9.8%
COc1cc2c(cc1CN[C@H]1CCCN[C@H]1c1ccccc1)C(C)(C(F)(F)F)OC2 (mixture of isomers; 16) |  |  | 0.16 |  |  |  | 81 | inhibition (INH) (Gerbillinae [6]; [14]): 94%; inhibition in vivo at 0.3 mg/kg (Mustela putorius furo [9]): 99%; inhibition (INH) (Gerbillinae [7]; [16]): 87%
COc1ccc(C(C)(C)C(F)(F)F)cc1CN[C@H]1CCCN[C@H]1c1ccccc1 | 1.16 | 1340 | 0.2 | 54.8 | 1 mg/kg | 0.12 |  | ED90 (Mustela putorius furo [2]; [15]): 0.21 mg/kg
COc1cc2c(cc1CN[C@H]1CCCN[C@H]1c1ccccc1)C(C(F)(F)F)CC2 (mixture of isomers; 10) |  |  | 0.9 |  | 1 mg/kg | 0.11 | 74.2 | inhibition in vivo at 1 mg/kg (Mustela putorius furo [11]): 100%; ED90 (Mustela putorius furo [2]; [15]): 0.12 mg/kg
B1 |  |  |  |  |  |  |  | Km [12]: 2.3 µM; Km [13]: 16.6 µM
